The test system of series [1] is C6. The experiment in a line: Drug uptake in rat C6 cells assessed as morphologically differentiation at 10^-4 M after 20 mins by microscopy. It counts as ADME, cell-based. As to conditions: c6, 20 min, 100 µM. In short, it runs like this:
(§1)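 Growing C6 rat glioma cells were kept in DME with 10% newborn calf serum at 37 °C under 10% CO2. Near-confluent plates (about 5-9 x 10^5 cells) were exposed to triester with theophylline on a constantly moving shaking table. The percentage of morphologically altered cells was estimated by microscopy at intervals, with an error of 5-10%.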

Series [2] relates to C6. The experiment in a line: Drug uptake in rat C6 cells assessed as morphologically differentiation at 10^-4 M after 50 mins by microscopy. It counts as ADME, cell-based. Conditions: c6, 50 min, 100 µM. In short, it runs like this:
as §1

Series [3] has as its system C6. The experiment in a line: Drug uptake in rat C6 cells assessed as morphologically differentiation at 10^-4 M after 90 mins by microscopy. It counts as ADME, cell-based. As to conditions: c6, 1.5 h, 100 µM. In a few lines: as §1
The subject of series [4] is C6. The experiment in a line: Drug uptake in rat C6 cells assessed as cAMP level per of protein at 10^-4 M after 90 mins. As to conditions: c6, 1.5 h, 100 µM. It counts as ADME, cell-based. In short, it runs like this:
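C6 glioma cells were grown in DME with 10% newborn calf serum at 37 °C under 10% CO2 and treated with triester plus theophylline. After 90 min, internal cAMP was measured by Gilman's method and related to protein, using a bovine serum albumin standard.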

For series [5], the species on record is Bos taurus. The experiment in a line: Activation of bovine brain cAMP-dependent protein kinase assessed as transfer of p32 to histone using [gamma-32P]ATP at 10^-7 M relative to cAMP triester. In a few lines: (§2)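 Bovine brain cAMP-dependent protein kinase was purified by DEAE-cellulose chromatography (about 1000 units/mg). The 0.2 mL mix held 50 mM Mops pH 6.5, 5 mM MgCl2, 7 mM mercaptoethanol, [γ-32P]ATP (1.3 Ci/mmol), 60 µg calf thymus histones, 15-25 µg kinase and triester or cAMP. It ran 5 min at 30 °C, reading 32P in acid-precipitable histones. Value is test-compound activity divided by cAMP activity.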

The species named for series [6] is Bos taurus. The experiment in a line: Activation of bovine brain cAMP-dependent protein kinase assessed as transfer of p32 to histone using [gamma-32P]ATP at 10^-6 M relative to cAMP triester. In short, it runs like this: as §2
The species named for series [7] is Bos taurus. The experiment in a line: Activation of bovine brain cAMP-dependent protein kinase assessed as transfer of p32 to histone using [gamma-32P]ATP at 10^-5 M relative to cAMP triester. In a few lines: as §2
Series [8] is filed under the species Bos taurus. The experiment in a line: Activation of bovine brain cAMP-dependent protein kinase assessed as transfer of p32 to histone using [gamma-32P]ATP at 10^-4 M relative to cAMP triester. In short, it runs like this: as §2
For series [9], the system named is C6. The experiment in a line: Morphological alteration in rat C6 cells at 10^-3 M after 90 mins by microscopy. It counts as ADME, cell-based. As to conditions: c6, 1.5 h, 1000 µM. In a few lines:
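Near-confluent C6 rat glioma cultures (about 5-9 x 10^5 cells per plate), grown in DME with 10% newborn calf serum, were given 10^-3 M of each triester with theophylline. After 90 min on a shaking table, morphological change was scored microscopically as the percentage of altered cells. + means 90-95% and - means 0% differentiation.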

The nature of series [10]: Retardation factor, Rf of the compound in […] solvent. It counts as physicochemical.
Series [11] in a line: Half life in Mops buffer at pH 6.5 at 30 degC by liquid chromatography. It counts as physicochemical. In short, it runs like this:
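Triester was held in Mops buffer, pH 6.5, at 30 °C. Products were separated by LC with UV monitoring at 258 nm, using integration or an internal standard. Half-life came from a pseudo-first-order kinetic fit.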

The nature of series [12]: Retardation factor, Rf of the compound in ClCH2CH2Cl-EtOH solvent.
Series [13] in a line: Half life in H2O at 5 uM at 50 degC by liquid chromatography. It counts as physicochemical. Conditions: water.
Series [14] in a line: Photolysis mediated drug hydrolysis assessed as half life under 366 nm irradiation by liquid chromatography. It counts as physicochemical. In a few lines:
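The o-nitrobenzyl ester, 4 mM in Me2SO-phosphate buffer pH 7.1 (1:10 v/v), was irradiated at 366 nm with a 320 nm cut-off, at 37 °C and 6 cm from the source. Half-life was estimated from the rate of cAMP formation followed by LC.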

Series [15] concerns C6. The experiment in a line: Drug uptake in rat C6 cells assessed as morphologically differentiation at 10^-3 M after 20 mins by microscopy. Conditions: c6, 20 min, 1000 µM. It counts as ADME, cell-based.
Series [16] relates to C6. The experiment in a line: Drug uptake in rat C6 cells assessed as morphologically differentiation at 10^-3 M after 50 mins by microscopy. It counts as ADME, cell-based. Conditions: c6, 50 min, 1000 µM.
The test system of series [17] is C6. The experiment in a line: Drug uptake in rat C6 cells assessed as morphologically differentiation at 10^-3 M after 90 mins by microscopy. As to conditions: c6, 1.5 h, 1000 µM. It counts as ADME, cell-based.
For series [18], the system named is C6. The experiment in a line: Drug uptake in rat C6 cells assessed as cAMP level per of protein at 10^-3 M after 90 mins. Conditions: c6, 1.5 h, 1000 µM. It counts as ADME, cell-based. Background: Changes in cAMP serve as a functional read-out for many G protein-coupled receptors.

The text below walks through data of ChEMBL document CHEMBL3272058, “Synthesis, structure, and reactivity of adenosine cyclic 3',5'-phosphate benzyl triesters” (J Med Chem, 1977).

For orientation: half-life means the time needed for the level to fall by half in the phase considered.

The structures appear in SMILES notation.

On to `NC[C@H](O)c1ccc(O)c(O)c1.O=C(O)C(O)C(O)C(=O)O`, for which the Activity worked out at 50% with C6 [1], 80% in the series with C6 [2], 90% with C6 [3] and 250 pmol/mg in the series with C6 [4].
For the compound `CCO[P@@]1(=O)OC[C@H]2O[C@@H](n3cnc4c(N)ncnc43)[C@H](O)[C@@H]2O1`, the Ratio worked out at 0 in the series filed under Bos taurus [5], 0 in the series filed under Bos taurus [6], 0.06 in the series listed under Bos taurus [7] and 0.14 in the series filed under Bos taurus [8]. This compound gave an Activity with C6 [9] of 0%. For the same compound, the results for the Rf in series [10] and in series [12] were 0.4 and 0.3, respectively. In [11], this compound had a half-life of 9.5 h.
As for `CO[P@@]1(=O)OC[C@H]2O[C@@H](n3cnc4c(N)ncnc43)[C@H](O)[C@@H]2O1`, the Activity with C6 [9] came out at 0%.
As to `Nc1ncnc2c1ncn2[C@@H]1O[C@@H]2CO[P@@](=O)(OCc3ccc([N+](=O)[O-])cc3)O[C@H]2[C@H]1O`, the Ratio came to 0 in the series listed under Bos taurus [5], 0.04 in the series listed under Bos taurus [6], 0.49 in the series listed under Bos taurus [7] and 1.01 in the series filed under Bos taurus [8]. The compound also yielded an Activity in the series with C6 [9] of 90%. Further, the Rf in series [10] was 0.37; in series [12], 0.25. This compound also showed a half-life at 5 µM in [13] of 73 h. The same compound gave a half-life in series [11] of 3 h.
On to `COP1(=O)OC[C@H]2O[C@@H](n3cnc4c(N)ncnc43)[C@H](O)[C@@H]2O1` (stereo partly specified), for which the Ratio in the series filed under Bos taurus [5] was determined as 0; in the series filed under Bos taurus [6] it was 0.05; in the series listed under Bos taurus [7] it was 0.52; in the series filed under Bos taurus [8] it was 0.67. Further, the Rf is on record as 0.33 in series [10] and 0.18 in series [12].
Compound `CO[P@]1(=O)OC[C@H]2OC(n3cnc4c(N)ncnc43)[C@H](O)[C@@H]2O1` (single isomer, unassigned) returned an Activity in the series with C6 [9] of 0%.
As for `Nc1ncnc2c1ncn2[C@@H]1O[C@@H]2CO[P@](=O)(OCc3ccc([N+](=O)[O-])cc3)O[C@H]2[C@H]1O`, the Ratio in the series listed under Bos taurus [5] amounted to 0; in the series filed under Bos taurus [6], 0; in the series filed under Bos taurus [7], 0.24; in the series filed under Bos taurus [8] it was 0.54. In the series with C6 [9], this compound had an Activity of 90%. Also, the Rf in [10] is given as 0.43; in series [12], 0.34. For the same compound, the half-life at 5 µM in series [13] is 240 h. The same compound had a half-life in series [11] of 9.5 h.
Regarding `Nc1ncnc2c1ncn2[C@@H]1O[C@@H]2CO[P@@](=O)(OCc3ccccc3[N+](=O)[O-])O[C@H]2[C@H]1O`, the Ratio in the series listed under Bos taurus [5] amounted to 0; in the series filed under Bos taurus [6] it was 0.04; in the series filed under Bos taurus [7], 0.59; in the series listed under Bos taurus [8], 1.28. For the same compound, the half-life in series [14] is 0.867 h; in series [11], 3 h. Further, in the series with C6 [9], the Activity is given as 90%. The figures for the Rf in series [10] and in [12] were 0.39 and 0.26, respectively. This compound also showed a half-life at 5 µM in series [13] of 83 h.
Regarding `Nc1ncnc2c1ncn2[C@@H]1O[C@@H]2CO[P@@](=O)(OCc3ccccc3)O[C@H]2[C@H]1O`, the Ratio in the series listed under Bos taurus [5] was 0.03; in the series listed under Bos taurus [6] it was 0.49; in the series listed under Bos taurus [7], 1; in the series listed under Bos taurus [8], 1.22. In the series with C6 [9], this compound returned an Activity of 90%. Besides, the Rf in [10] amounted to 0.35; in series [12], 0.25. Further, in series [13], the half-life at 5 µM is 0.5 h. The half-life in series [11] was 3 h.
For `Nc1ncnc2c1ncn2[C@@H]1O[C@@H]2COP(=O)(OCc3ccccc3)O[C@H]2[C@H]1O` (stereo partly specified), the Ratio is 0.07 in the series listed under Bos taurus [5], 0.46 in the series filed under Bos taurus [6], 0.84 in the series filed under Bos taurus [7] and 0.66 in the series listed under Bos taurus [8].
In the series on C6 [9], `Nc1ncnc2c1ncn2[C@@H]1O[C@@H]2COP(=O)(OCc3ccccc3)O[C@H]2[C@H]1O` (single isomer, unassigned) [listing 1 of 2 here] came in with an Activity of 90%. Moreover, the Rf came out at 0.46 in [10] and 0.39 in [12]. Moreover, in series [13], the half-life at 5 µM is 2.2 h. Also, the half-life in series [11] was 9.5 h.
With `CCO[P@]1(=O)OC[C@H]2O[C@@H](n3cnc4c(N)ncnc43)[C@H](O)[C@@H]2O1`, the Ratio amounted to 0 in the series filed under Bos taurus [5], 0 in the series listed under Bos taurus [6], 0.06 in the series filed under Bos taurus [7] and 0.58 in the series listed under Bos taurus [8]. The Activity with C6 [9] is reported as 0%. Also, the Rf in series [10] is on record as 0.35; in series [12], 0.19. Also, the half-life in [11] was 3 h.
Consider `Cc1ccc(CO[P@@]2(=O)OC[C@H]3O[C@@H](n4cnc5c(N)ncnc54)[C@H](O)[C@@H]3O2)cc1`, for which the Activity in the series on C6 [1] amounted to 10%; in the series with C6 [2] it was 30%; in the series with C6 [3], 80%; in the series with C6 [4], 70 pmol/mg; in the series with C6 [15] it was 20%; with C6 [16], 60%. The values for the Activity in the series on C6 [17], in the series on C6 [18] and in the series with C6 [9] were 90%, 225 pmol/mg and 90%, respectively. For the same compound, the Rf in series [10] stood at 0.45; in [12], 0.26. For the same compound, the half-life at 5 µM in series [13] was 0.1 h. In series [11], the half-life is 9.5 h.
`Nc1ncnc2c1ncn2[C@@H]1O[C@@H]2COP(=O)(OCc3ccccc3)O[C@H]2[C@H]1O` (single isomer, unassigned) [listing 2 of 2 here]: the Ratio in the series listed under Bos taurus [5] came to 0; in the series listed under Bos taurus [6] it was 0.09; in the series listed under Bos taurus [7] it was 0.59; in the series listed under Bos taurus [8], 0.45.
For `Nc1ncnc2c1ncn2[C@@H]1O[C@@H]2CO[P@](=O)(OCc3ccccc3[N+](=O)[O-])O[C@H]2[C@H]1O`, the Ratio was found to be 0 in the series listed under Bos taurus [5], 0 in the series listed under Bos taurus [6], 0.05 in the series listed under Bos taurus [7] and 0.34 in the series filed under Bos taurus [8]. Also, the half-life in [14] is 1.1 h; in series [11], 9.5 h. Besides, the Activity with C6 [9] is 90%. The Rf was determined as 0.44 in series [10] and 0.39 in series [12]. Moreover, the half-life at 5 µM in series [13] was 300 h.
